From article PMC7338260 (European journal of medicinal chemistry, 2020)
Each block holds one compound with its values, some of them ahead of it.

Assays:
[1] = test system: HEK293 cell line expressing hNOD2 and NFκB-SEAP reporter; assay: Human NOD2 signaling HEKBlue reporter assay; format: cell-based; settings: read-out: RIPK2/NOD2 Cell Assay IC50, HEKBlue, 1 ng/mL L18-MDP, mean of two or three determinations ± standard deviation, NI: No inhibition up to 10 μM
Outline: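 Cells seeded at 7.5-15x10^3 per well; after 24–48 h switched to HEKBlue detection medium and given an 11-point dose range of test compound together with the stimulant. SEAP read as absorbance at 620 nm after 7–9 h. Media-only background subtracted; % inhibition relative to DMSO/L18-MDP controls; IC50 by non-linear regression.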

[2] = test system: XIAP-mediated RIPK2 ubiquitination; settings: cited from earlier work
[3] = test system: U2OS/NOD2 cells; settings: cited from earlier work
[4] = test system: GST-BIR2-cIAP1 and RIPK2; settings: cited from earlier work
[5] = test system: RAW264.7 macrophages; settings: cited from earlier work
[6] = molecular target: Recombinant RIPK2 protein (Homo sapiens, UniProt O43353); assay: RIPK2 enzyme assay; format: biochemical; settings: for selectivity for RIPK2 versus ALK2: ratio of ALK2 to RIPK2 kinase IC50
Outline: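 Started with solution of 100 μM ATP + 1 mg/ml RS repeat peptide, 2 h RT; ADP-Glo luminescence. IC50 by non-linear regression. ALK2: human enzyme, casein 1 mg/mL, γ-33ATP 10 μM, 10 nM–100 μM compound, 30 min, 33P-casein.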

[7] = test system: RAW264.7 macrophages; format: cell-based; settings: at 1 μM; data not shown

Recombinant RIPK2 protein, sequence (O43353 whole entry): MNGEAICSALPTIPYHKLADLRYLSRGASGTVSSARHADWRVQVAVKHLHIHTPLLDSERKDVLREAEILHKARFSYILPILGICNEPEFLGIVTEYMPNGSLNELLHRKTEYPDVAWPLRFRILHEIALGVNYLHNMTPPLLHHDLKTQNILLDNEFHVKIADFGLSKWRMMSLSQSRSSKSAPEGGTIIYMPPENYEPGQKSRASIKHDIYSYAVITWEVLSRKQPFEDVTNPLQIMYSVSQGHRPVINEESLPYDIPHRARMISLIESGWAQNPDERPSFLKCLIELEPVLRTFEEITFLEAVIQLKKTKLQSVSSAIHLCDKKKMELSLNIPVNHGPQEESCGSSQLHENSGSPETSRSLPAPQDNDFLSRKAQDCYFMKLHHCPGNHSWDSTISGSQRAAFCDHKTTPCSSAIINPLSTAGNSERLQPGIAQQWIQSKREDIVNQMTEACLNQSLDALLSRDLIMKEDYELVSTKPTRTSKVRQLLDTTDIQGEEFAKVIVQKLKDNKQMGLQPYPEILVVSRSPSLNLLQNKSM

Compound: CCCS(=O)(=O)Nc1cc(-c2cc(-c3ccc(N4CCNCC4)cc3)cnc2N)cc(OCC)c1OC [Compound 18q, N-(5-(2-Amino-5-(4-(piperazin-1-yl)phenyl)pyridin-3-yl)-3-ethoxy-2-methoxyphenyl)propane-1-sulfonamide]
- IC50 [1]: > 10 µM

Compound: CCCS(=O)(=O)Nc1cc(-c2cc(-c3ccc(N4CCNCC4)cc3)cnc2N)ccc1O [Compound 18n, N-(5-(2-Amino-5-(4-(piperazin-1-yl)phenyl)pyridin-3-yl)-2-hydroxyphenyl)propane-1-sulfonamide]
- IC50 [1]: > 5 µM

Compound: COc1cc(-c2cc(-c3ccc(N4CCNCC4)cc3)cnc2C)cc(OC)c1OC [Compound 9a, reference compound]
- IC50 [1]: > 10 µM

Compound: CCCS(=O)(=O)Nc1cc(-c2cc(-c3ccc(N4CCNCC4)cc3)cnc2N)cc(OC)c1OC [Compound 18p, N-(5-(2-Amino-5-(4-(piperazin-1-yl)phenyl)pyridin-3-yl)-2,3-dimethoxyphenyl)propane-1-sulfonamide]
- XIAP-mediated RIPK2 ubiquitination [2]: blocked
- inhibition of L18-MDP-induced CXCL8 production [3]: efficient inhibition
- interaction between GST-BIR2-cIAP1 and RIPK2 [4]: interfered
- inhibition of L18-MDP-induced TNFα release [5]: efficient inhibition

Compound: CCCS(=O)(=O)Nc1cc(-c2cc(-c3ccc(S(C)(=O)=O)cc3)cnc2N)ccc1OC [Compound 18ad, N-(5-(2-Amino-5-(4-(methylsulfonyl)phenyl)pyridin-3-yl)-2-methoxyphenyl)propane-1-sulfonamide]
- IC50 [1]: > 10 µM

Compound: CCCS(=O)(=O)Nc1cc(-c2cc(-c3ccccc3S(C)(=O)=O)cnc2N)ccc1OC [Compound 18ab, N-(5-(2-Amino-5-(2-(methylsulfonyl)phenyl)pyridin-3-yl)-2-methoxyphenyl)propane-1-sulfonamide]
- IC50 [1]: > 10 µM

- IC50 [6]: 0.041 ± 0.019 µM
- selectivity for RIPK2 versus ALK2 [6]: 86 fold
Compound: CCCS(=O)(=O)Nc1cc(-c2cc(-c3ccc(N4CCNCC4)cc3)cnc2N)ccc1OC [Compound 18m, N-(5-(2-Amino-5-(4-(piperazin-1-yl)phenyl)pyridin-3-yl)-2-methoxyphenyl)propane-1-sulfonamide]

- selectivity for RIPK2 versus ALK2 [6]: > 20 fold
Compound: CCCS(=O)(=O)Nc1cc(-c2cc(-c3ccc(N4CCNCC4)cc3)cnc2N)cc(F)c1OC [Compound 18t, N-(5-(2-Amino-5-(4-(piperazin-1-yl)phenyl)pyridin-3-yl)-3-fluoro-2-methoxyphenyl)propane-1-sulfonamide]
- block of RIPK1 and RIPK3 dependent necroptosis [7]: did not block
- XIAP-mediated RIPK2 ubiquitination [2]: blocked
- inhibition of L18-MDP-induced CXCL8 production [3]: efficient inhibition
- interaction between GST-BIR2-cIAP1 and RIPK2 [4]: interfered
- inhibition of L18-MDP-induced TNFα release [5]: efficient inhibition
